From ChEMBL document CHEMBL1157859, “Synthesis of some new pyrimido[2',1':2,3]thiazolo[4,5-b]quinoxaline derivatives as anti-inflammatory and analgesic agents” (2010)

What was measured:
Type in all cases: functional
Mus musculus [1] = test: Analgesic activity in Swiss albino mouse assessed as protection against acetic acid-induced writhing at 20 mg/kg, po after 1 hr
Mus musculus [2] = test: Analgesic activity in Swiss mouse at 20 mg/kg, po assessed as reaction time after 60 mins by hot plate method
In short: (§1)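 Swiss mice (25–30 g, both sexes), 6 per group, given an oral aqueous suspension at 20 mg/kg. Reaction time on a hot plate was taken as the interval to hind-paw licking or jumping, with a 60 s cut-off. It was measured before dosing (0 min) and at 15, 30, 60 and 90 min after treatment. Mean of six animals.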

Rattus norvegicus [3] = test: Antiinflammatory activity in Sprague-Dawley rat assessed as protection against carrageenan-induced paw edema at 20 mg/kg, po administered 1 hr before carrageenan challenge measured after 3 hrs
In short: (§2)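 Female Sprague–Dawley rats, fasted 18 h, 6 per group. Given 20 mg/kg orally as an aqueous suspension in distilled water, 1 h before 0.1 mL of 1% w/v carrageenan injected subcutaneously into the left hind footpad. Paw volume was read by mercury plethysmometer before injection and hourly for 4 h. Inhibition % = (Ec − Et)/Ec from edema rates; mean ± S.E, n = 6.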

Mus musculus [4] = test: Analgesic activity in Swiss albino mouse assessed as protection against acetic acid-induced writhing at 20 mg/kg, po after 3 hrs
Mus musculus [5] = test: Analgesic activity in Swiss albino mouse assessed as protection against acetic acid-induced writhing at 20 mg/kg, po after 30 mins
In short: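 Swiss mice (25–30 g, both sexes), fasted 16 h, 6 per group. Dosed orally at 20 mg/kg as an aqueous suspension; controls got distilled water. After 30 min, 0.7% aqueous acetic acid was given at 10 mL/kg. Writhes were counted for 20 min. % protection = (control mean − treated mean)/control mean × 100.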

Mus musculus [6] = test: Analgesic activity in Swiss mouse at 20 mg/kg, po assessed as reaction time after 30 mins by hot plate method; in short: as §1
Mus musculus [7] = test: Analgesic activity in Swiss albino mouse assessed as protection against acetic acid-induced writhing at 20 mg/kg, po after 2 hrs
Mus musculus [8] = test: Analgesic activity in Swiss mouse at 20 mg/kg, po assessed as reaction time after 90 mins by hot plate method; in short: as §1
Rattus norvegicus [9] = test: Antiinflammatory activity in Sprague-Dawley rat assessed as protection against carrageenan-induced paw edema at 20 mg/kg, po administered 1 hr before carrageenan challenge measured after 1 hr; in short: as §2
Rattus norvegicus [10] = test: Antiinflammatory activity in Sprague-Dawley rat assessed as protection against carrageenan-induced paw edema at 20 mg/kg, po administered 1 hr before carrageenan challenge measured after 2 hrs; in short: as §2

Compound | Activity (Mus musculus [1]) [%] | Time (Mus musculus [2]) [s] | Activity (Rattus norvegicus [3]) [%] | Activity (Mus musculus [4]) [%] | Activity (Mus musculus [5]) [%] | Time (Mus musculus [6]) [s] | Activity (Mus musculus [7]) [%] | Time (Mus musculus [8]) [s] | Activity (Rattus norvegicus [9]) [%] | Activity (Rattus norvegicus [10]) [%]
O=c1c2ccc(Cl)cc2[nH]c2nc3sc4nc5ccccc5nc4n3c(=O)c12 | 51 | 9.5 | 31.5 | 38.3 | 40.5 | 7.07 | 47.3 | 12.7 | 43.1 | 48
Nc1cc(=O)n2c(n1)sc1nc3ccccc3nc12 | 68 | 9.41 | 41.2 | 46.3 | 60.4 | 8.42 | 73.3 | 10.7 | 55.3 | 61
O=c1c2ccccc2[nH]c2nc3sc4nc5ccccc5nc4n3c(=O)c12 | 49 | 9.78 | 30.1 | 38.4 | 42.5 | 8.16 | 53.1 | 10.1 | 40.2 | 41.5
O=c1c2cc3ccccc3nc2nc2sc3nc4ccccc4nc3n12 | 46 | 10.6 | 37.6 | 35.2 | 40.4 | 8.84 | 47.8 | 10.9 | 45.3 | 47.6
COc1ccc(/C=C2/CCCc3c2nc2nc4sc5nc6ccccc6nc5n4c(=O)c2c3-c2ccc(OC)cc2)cc1 | 53 | 9.82 | 40.1 | 38.6 | 51.4 | 8.67 | 56.5 | 10.4 | 48 | 52.2
O=c1c2c(-c3ccccc3)c3c(nc2nc2sc4nc5ccccc5nc4n12)/C(=C\c1ccccc1)CCC3 | 47 | 8.86 | 31.9 | 38.6 | 42.4 | 7.51 | 50.3 | 10.4 | 41.3 | 43.8
O=c1c2c(-c3ccc(Cl)cc3)c3c(nc2nc2sc4nc5ccccc5nc4n12)/C(=C\c1ccc(Cl)cc1)CCC3 | 53 | 9.06 | 38.2 | 36.3 | 45 | 8.61 | 55.6 | 9.22 | 45.7 | 43.2
Cc1cc(C)c2c(N)c3c(=O)n4c(nc3nc2n1)sc1nc2ccccc2nc14 | 75 | 10.7 | 45.5 | 60.3 | 72.2 | 10.1 | 76.2 | 7.62 | 58.5 | 60.4
O=C([O-])Cc1ccccc1Nc1c(Cl)cccc1Cl.[Na+] [DICLOFENAC SODIUM] | 55.2 | 11.4 | 42 | 39 | 46 | 10 | 62 | 13.2 | 52.4 | 60.3
Nc1cc(=O)[nH]c(Sc2nc3ccccc3nc2Cl)n1 | 73 | 9.41 | 41.3 | 57.2 | 68 | 8.42 | 75.4 | 10.7 | 58.8 | 58.3
O=c1c2cc3c(nc2nc2sc4nc5ccccc5nc4n12)CCCC3 | 45 | 10.4 | 24.3 | 34.7 | 42.2 | 8.4 | 45.1 | 10.7 | 38.8 | 41.3
O=c1cc(/N=C/c2ccncc2)nc2sc3nc4ccccc4nc3n12 | 64.1 | 9.82 | 33.4 | 51.1 | 60.2 | 9.66 | 68.2 | 10.4 | 51.1 | 54.2
Cc1nn(-c2ccccc2)c2nc3nc4sc5nc6ccccc6nc5n4c(=O)c3cc12 | 52 | 8.6 | 33.8 | 35.5 | 45.7 | 7.55 | 58.3 | 12 | 48.6 | 56.1
